Experimental findings from ChEMBL document CHEMBL5715946 (Chem Biol, 2010) are described below.

Experiment [1] deals with Macrophage migration inhibitory factor (Rattus norvegicus) (UniProt P30904). The experiment can be described thus: Inhibition of recombinant rat MIF expressed in Escherichia coli BL21 (DE3) assessed as reduction in tautomerase activity at 30 uM using L-dopachrome carboxy-methyl ester as substrate by spectrophotometry relative to control. The gist of the method:
(§1)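 Purified recombinant rat MIF tautomerase assayed with purified L-dopachrome carboxy-methyl ester as substrate in pH 6.0 buffer; rate taken over the initial 30 s. Mean ± SD, n = 4.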
Target sequence in this assay (P30904 2-115 limits assumed): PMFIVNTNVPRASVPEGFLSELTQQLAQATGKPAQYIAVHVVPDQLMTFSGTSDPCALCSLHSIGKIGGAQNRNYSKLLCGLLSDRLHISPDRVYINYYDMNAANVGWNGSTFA

Experiment [2] shares this target. The experiment is described as follows: Inhibition of [3H]-BTZO-1 binding to recombinant rat C-terminal His-tagged MIF expressed in Escherichia coli BL21 (DE3) at 100 uM measured after 3 hrs by SPA relative to control.
Target sequence in this assay (P30904 whole entry, looked up): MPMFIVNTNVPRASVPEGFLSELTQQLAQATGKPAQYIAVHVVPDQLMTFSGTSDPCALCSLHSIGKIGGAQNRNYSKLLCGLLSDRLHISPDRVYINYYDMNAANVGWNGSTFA
The test system of experiment [3] is Antioxidant response element. The experiment can be described thus: Induction of rat ARE activity expressed in rat H9c2 cells assessed as increase in ARE luciferase activity measured after 24 hrs by steady-glo luciferase Assay. The format is cell-based. Summed up: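 H9c2 cells transiently transfected with pGL3-ARE-Luc or pGL3-mARE-Luc, compound exposure 24 hr, luciferase read by Steady-Glo. MEC2.0 is the concentration giving a doubling of luciferase activity. Mean ± SD, n = 4.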

For experiment [4], the target named is Macrophage migration inhibitory factor (Rattus norvegicus, UniProt P30904). The experiment can be described thus: Inhibition of recombinant rat MIF expressed in Escherichia coli BL21 (DE3) assessed as reduction in tautomerase activity using L-dopachrome carboxy-methyl ester as substrate by spectrophotometry. The gist of the method:
as §1

The target of experiment [5] is Macrophage migration inhibitory factor (Rattus norvegicus) (UniProt P30904). The experiment can be described thus: Inhibition of [3H]-BTZO-1 binding to recombinant rat C-terminal His-tagged MIF expressed in Escherichia coli BL21 (DE3) measured after 3 hrs by SPA.
Target sequence in this assay (P30904 whole entry, looked up): as above
Experiment [6] deals with Cardiac muscle cell. The experiment is described as follows: Cytoprotective activity against serum deprivation-induced neonatal Wistar rat cardiomyocyte death assessed as increase in cell viability measured after 4 days by WST-8 assay. The format is functional. The settings on record: time 4 day. The gist of the method: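 Primary neonatal rat cardiomyocytes were isolated by proteinase digestion, with preplating to remove adherent non-myocytes. Death was induced by serum deprivation at low density (3×10^5 cells/ml) for 4 days with compound present. Viability was read by WST-8. MEC1.5 is the concentration giving a 50% rise in viability. n = 3.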

Experiment [7] deals with Macrophage migration inhibitory factor (Rattus norvegicus) (UniProt P30904). The experiment can be described thus: Binding affinity to recombinant rat MIF expressed in Escherichia coli BL21 (DE3) by chromatography.
Target sequence in this assay (P30904 2-115 limits assumed): as the sequence (P30904 2-115 limits assumed) above
Experiment [8] relates to Antioxidant response element. The experiment can be described thus: Induction of ARE activity in serum-deprived neonatal Wistar rat cardiomyocytes assessed as increase in GST Ya mRNA level up to 3 uM measured after 24 hrs by RT-qPCR analysis. The settings on record: Cardiomyocyte. The format is cell-based. The gist of the method:
(§2)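 Neonatal rat cardiomyocytes exposed to samples or vehicle in M-199 with 1% penicillin-streptomycin, no serum, for 24 hr. GST Ya and HO-1 mRNA measured by real-time qPCR (mean ± SD, n = 3); protein by western blot with β-actin as control.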

Experiment [9] concerns Rattus norvegicus. The experiment can be described thus: Cardioprotective effect against ischemia reperfusion injury in Wistar rat myocardial infarction model assessed as area at risk at 10 mg/kg, ip administered 1 hr prior to LAD occlusion and 2 and 8 hr after reperfusion and measured after 24 hrs by Evans blue dye based assay (reference value: 46 +/- 3%). Format: functional. The settings on record: time 25 hrs. The gist of the method:
(§3)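 Anaesthetized rats; LAD coronary occlusion 25 min followed by 24 hr reperfusion. Compound 10 mg/kg i.p. given 1 hr before occlusion and 2 and 8 hr after reperfusion; vehicle controls, n = 13. Area at risk given as % of LV, infarct size as % of area at risk. Mean ± SEM.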

Experiment [10] has as its system Rattus norvegicus. The experiment is described as follows: Cardioprotective effect against ischemia reperfusion injury in Wistar rat myocardial infarction model assessed as reduction in infarct size at 10 mg/kg, ip administered 1 hr prior to LAD occlusion and 2 and 8 hr after reperfusion and measured after 24 hrs by Evans blue dye based assay relative to control. Format: functional. Also noted: scale not given: the % may be the effect or the level left. The settings on record: time 25 hrs. Summed up: as §3

Experiment [11] has as its system Antioxidant response element. The experiment is described as follows: Induction of ARE activity in serum-deprived neonatal Wistar rat cardiomyocytes assessed as increase in GST Ya expression up to 400 nM measured after 24 hrs by Western blot analysis. The following applies: Cardiomyocyte. Format: cell-based. Summed up: as §2
The test system of experiment [12] is Antioxidant response element. The experiment can be described thus: Induction of ARE activity in serum-deprived neonatal Wistar rat cardiomyocytes assessed as increase in HO-1 mRNA level up to 3 uM measured after 24 hrs by RT-qPCR analysis. The format is cell-based. The settings on record: Cardiomyocyte. The gist of the method: as §2
The test system of experiment [13] is Antioxidant response element. The experiment can be described thus: Induction of ARE activity in serum-deprived neonatal Wistar rat cardiomyocytes assessed as increase in HO-1 expression up to 400 nM measured after 24 hrs by Western blot analysis. The format is cell-based. The settings on record: Cardiomyocyte. Summed up: as §2
The target in experiment [14] is Macrophage migration inhibitory factor (Rattus norvegicus) (UniProt P30904). The experiment is described as follows: Binding affinity to MIF in Wistar rat isolated heart by chromatography. Format: tissue-based.
Target sequence in this assay (P30904 2-115 limits assumed): as above
Experiment [15] has the same target. The experiment can be described thus: Induction of MIF-stimulated ARE activity in rat H9c2 cells assessed as increase in GST Ya expression at 3 uM incubated for 24 hrs by RT-qPCR analysis. The format is cell-based.
Target sequence in this assay (P30904 2-115 limits assumed): as above
For experiment [16] the target is unchanged. The experiment is described as follows: Induction of MIF-stimulated ARE activity in rat H9c2 cells assessed as increase in HO-1 expression at 3 uM incubated for 6 hrs by RT-qPCR analysis. Format: cell-based.
Target sequence in this assay (P30904 2-115 limits assumed): as above
In experiment [17] the test system is Antioxidant response element. The experiment can be described thus: Induction of rat ARE activity expressed in MIF-stimulated rat H9c2 cells assessed as increase in ARE luciferase activity at 1 uM measured after 24 hrs by steady-glo luciferase Assay. The format is cell-based. The gist of the method:
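H9c2 cells transiently transfected with pGL3-ARE-Luc (rat GST Ya ARE) or mutant-ARE control plasmid, then treated with rMIF with or without 1 μM compound for 24 hr. Luciferase by Steady-Glo; mean ± SD, n = 4.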

The target of experiment [18] is Macrophage migration inhibitory factor (Rattus norvegicus) (UniProt P30904). The experiment can be described thus: Binding affinity to MIF in Wistar rat isolated heart by SPR analysis. Format: tissue-based. Summed up:
(§4)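 BTZO-12-type sensor chip probed with rat heart protein; bound protein recovered by microrecovery elution, then identified by silver staining and by western blot with anti-MIF antibody.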
Target sequence in this assay (P30904 2-115 limits assumed): as above

Experiment [19] has the same target. The experiment can be described thus: Binding affinity to rat C-terminal His-tagged MIF expressed in Escherichia coli BL21 (DE3) by SPR analysis. Summed up:
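Sensor chip carrying immobilized BTZO-12; MIF (wild type or point mutants) passed over it and specific binding monitored by surface plasmon resonance.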

Experiment [20] has the same target. The experiment can be described thus: Binding affinity to MIF in Wistar rat isolated heart by silver staining based assay. The format is tissue-based. Summed up:
as §4

The target is the same in experiment [21]. The experiment can be described thus: Binding affinity to MIF in Wistar rat isolated heart by Western blot analysis. Format: tissue-based. Summed up:
as §4

The source made the active and inactive calls. The calls are words filed in the database; no cut-off is given here. Bounds are passed on as bounds.

Sequence of Macrophage migration inhibitory factor (P30904 2-115 limits assumed): as above

Consider `COC(=O)CC1CC(c2ccc(O)cc2)=NO1` (stereo not drawn), for which the inhibition turned out to be 30% in experiment [1] and 12% in experiment [2]. The MEC2 in experiment [3] is > 30 µM. Besides, the IC50 in experiment [4] came to 68 µM.
As for `CCCCC/C=C/C=C1/C(=O)C=C[C@@H]1C/C=C\CCCC(=O)O`, the results for the IC50 in experiment [5] and in experiment [4] were 3.6 µM and 3.7 µM, respectively. Besides, the MEC2 in [3] worked out at 7.3 µM.
As for `Cc1cc(C)c2sc(-c3cccc(CCCOCCC(=O)O)n3)nc(=O)c2c1`, the MEC1.5 in experiment [6] is given as >1000 nM. In experiment [3], the MEC2 is > 10 µM. The result in experiment [7] was inactive.
As for `O=C(O)CCOCCCc1cccc(-c2nc(=O)c3cccnc3s2)n1`, the MEC1.5 in experiment [6] is listed as >1000 nM. Also, in experiment [3], the MEC2 is > 10 µM. The outcome in experiment [7] was inactive.
`O=C(O)CCc1cccc(-c2nc(=O)c3ccccc3s2)n1`: the result in experiment [8], in experiment [11], in [12] and in experiment [13] was Active. Moreover, in experiment [6], the MEC1.5 turned out to be 39 nM. Besides, the values for the Activity in experiment [9], in experiment [10] and in experiment [3] were 48%, 45% and “Dose-Dependent Effect”, respectively. For the same compound, the inhibition in experiment [1] turned out to be 14%. Also, in experiment [3], the MEC2 amounted to 2.3 µM.
Regarding `O=C(O)CCOCCCc1cccc(-c2nc(=O)c3ccccc3s2)n1`, the MEC1.5 in experiment [6] stood at 53 nM. The MEC2 in [3] worked out at 2.2 µM. For the same compound, the outcome in [7] and in experiment [14] was Active.
For the compound `Cc1cc(C)c2sc(-c3ccccn3)nc(=O)c2c1`, in experiment [6], the MEC1.5 is on record as >1000 nM. For the same compound, the MEC2 in experiment [3] was > 10 µM.
On to `O=C(O)CCOCCCc1ccc(-c2nc(=O)c3ccccc3s2)nc1`, for which the MEC1.5 in experiment [6] is listed as 39 nM. Besides, in [3], the MEC2 came out at 1.6 µM. Besides, the result in experiment [7] and in experiment [14] was Active.
On to `O=c1nc(-c2ccccn2)sc2ncccc12`, for which, in [6], the MEC1.5 was >1000 nM. Further, the inhibition in experiment [1] came out at 5%. In [3], the MEC2 was > 10 µM.
Take `Cc1cccc2c(=O)nc(-c3ccccn3)sc12`: in [6], the MEC1.5 is recorded as >1000 nM. The result in experiment [11], in experiment [15], in [16], in [13] and in [17] was inactive. For the same compound, the inhibition in experiment [1] came out at 6%. Moreover, the MEC2 in [3] was > 10 µM.
As to `O=C(O)CCOCCCc1cccc(C2NC(=O)c3ccccc3S2)n1` (stereo not drawn), in experiment [6], the MEC1.5 was >1000 nM. Also, the MEC2 in experiment [3] was > 10 µM. In [7], the outcome was inactive.
`O=c1nc(-c2cccnc2)sc2ccccc12`: the MEC1.5 in experiment [6] was found to be 39 nM. In experiment [1], the inhibition amounted to 12%. In experiment [3], the MEC2 was determined as 0.8 µM.
`C[S@+]([O-])CCCCN=C=S`: the MEC2 in experiment [3] amounted to 4.4 µM.
As for `Cc1cccc2c(=O)nc(-c3cccc(C(=O)NCCCCCCN)n3)sc12`, the result in experiment [18] and in [19] was inactive. Moreover, the MEC2 in experiment [3] was > 10 µM.
Consider `NCCCCCCNC(=O)c1cccc(-c2nc(=O)c3ccccc3s2)n1`, for which the result in [18], in [20], in experiment [21] and in [19] was Active. In addition, the MEC2 in experiment [3] was 1.1 µM.
Take `O=C1NC(c2ccccn2)Sc2ccccc21` (stereo not drawn) [BTZO-4]: the MEC1.5 in experiment [6] was >1000 nM. For the same compound, the inhibition in experiment [1] is 3%. In addition, in [3], the MEC2 was > 10 µM.
For `CC(C)(C)c1cc(O)ccc1O` [E319], the half-inhibitory concentration (IC50) in experiment [5] was 1.1 µM; in [4], > 30 µM. Further, in experiment [3], the MEC2 was 5.7 µM.
Consider `C[S@@+]([O-])CCCCN=C=S` [L-SULFORAPHANE], for which the IC50 in experiment [5] turned out to be 25 µM; in experiment [4] it was 4.4 µM.
Consider `Cc1c(C)c2c(c(C)c1O)CCC(C)(C(=O)O)O2` (stereo not drawn) [TROLOX], for which, in experiment [6], the MEC1.5 came to 160000 nM.
